Compound activity (PubChem)
Most compounds without a hit are left out; they make up all but 3.7% or so of the library.
MDM2 E3 inh: Mdm2 E3 ligase (human) inhibition; Q00987; cell-based MDM2 ubiquitination luciferase reporter, 2 h; 0 = plate control, 100 = twice control, blank-subtracted; signal enhancement, % at 5 µM; 210,000 compounds, 0.11% hits; AID 1230;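 active means signal enhancement of 30% or more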;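 further: luminescence tracks abundance of the self-degrading MDM2-luciferase fusion protein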
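system = mammalian cells stably expressing self-ubiquitinating, self-degrading MDM2 E3–luciferase fusion | quantity = 2000 cells per well seeded | incubation = 4 h cell settling then 2 h compound exposure, 37 °C | signal = SteadyLite luminescence, 15 min reagent step | benchmarks = plate control and blank wells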
m-calpain inh: inhibitors of pig calpain II; purified calpain II, fluorogenic peptide substrate, 30 min; AID 1236; 220,000 compounds, 0.37% hits; inhibition, % at 16 µM;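 active means inhibition above about 50%, limit read from the data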
PKD1 inh: blocks activity of human protein kinase D1; Q15139; PKD1 kinase fluorescence polarization assay; inhibition, % (no concentration beside the values); 200,000 compounds, 0.056% hits; in the data active means inhibition above about 50%
Target sequence (Q15139 whole entry, looked up): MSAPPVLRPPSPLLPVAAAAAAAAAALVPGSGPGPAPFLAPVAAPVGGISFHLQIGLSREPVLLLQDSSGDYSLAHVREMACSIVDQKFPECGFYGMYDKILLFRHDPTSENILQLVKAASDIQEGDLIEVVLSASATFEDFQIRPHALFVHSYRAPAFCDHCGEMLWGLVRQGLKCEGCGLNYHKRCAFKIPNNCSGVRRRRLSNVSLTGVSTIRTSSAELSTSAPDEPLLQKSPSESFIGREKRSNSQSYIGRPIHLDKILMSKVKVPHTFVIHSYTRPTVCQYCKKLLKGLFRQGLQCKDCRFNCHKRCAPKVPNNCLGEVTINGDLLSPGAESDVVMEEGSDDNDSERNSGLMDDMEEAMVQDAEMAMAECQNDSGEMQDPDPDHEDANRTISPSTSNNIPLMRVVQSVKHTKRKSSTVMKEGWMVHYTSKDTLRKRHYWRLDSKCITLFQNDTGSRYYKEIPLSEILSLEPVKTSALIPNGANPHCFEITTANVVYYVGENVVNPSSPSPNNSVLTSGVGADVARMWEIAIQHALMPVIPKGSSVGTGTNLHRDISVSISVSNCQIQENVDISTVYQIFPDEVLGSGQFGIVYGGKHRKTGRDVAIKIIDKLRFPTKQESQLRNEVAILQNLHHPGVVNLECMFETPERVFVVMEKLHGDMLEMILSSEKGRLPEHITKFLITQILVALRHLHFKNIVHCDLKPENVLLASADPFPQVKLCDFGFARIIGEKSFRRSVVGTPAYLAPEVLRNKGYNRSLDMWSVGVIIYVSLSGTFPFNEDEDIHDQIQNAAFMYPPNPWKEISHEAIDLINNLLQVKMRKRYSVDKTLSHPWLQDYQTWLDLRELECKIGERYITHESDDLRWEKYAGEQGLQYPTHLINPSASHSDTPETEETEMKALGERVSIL
ROMK primary: modulates human ROMK potassium channel activity. Tet-inducible ROMK, thallium flux fluorescence; actives lie on both sides. B-score at 10 µM. 130,000 compounds, 2% hits;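 active means signal ratio slope over the read window, or its plate-corrected B-score, at least 3 SD from the plate mean, either direction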;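 further: B-score of the F/F0 ratio slope over 7 to 12 s after thallium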
KCC2 mod: modulates chloride dependent transport by human KCC2; KCC2 cells, thallium flux FluoZin-2 fluorescence; B-score of Tl+ flux slope (higher = more flux/activation; lower = inhibition) at 10 µM; 190,000 compounds, 2.2% hits;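 active means thallium flux slope and its plate-corrected score both differing from the plate sample mean at a set confidence after two filtering rounds, in either direction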;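 further: slope of fluorescence scaled to starting intensity during 10 to 20 s after thallium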
Arbovirus anti: blocks arbovirus infection | arbovirus infection cell-based antiviral screen | inhibition, % at 10 µM | 200,000 compounds, 0.37% hits | AID 1251; in the data active means inhibition above about 30%
KCC2 sec1: confirmation of human KCC2 transport modulators; shares compounds with KCC2 mod; HEK293-KCC2, thallium flux, FluoZin2 fluorescence; stronger effect = higher value; normalised thallium flux (F/F0 slope) at 10 µM; 3,700 compounds, 15% hits; AID 1713;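 active means thallium flux slope above the same plate's solvent-only control mean plus 3 SD; inconclusive means the two replicate wells disagree; inactive means no significant difference from solvent-only control wells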
KCC2 bumet counter: thallium flux despite bumetanide block in KCC2 cells, secondary assay 3; shares compounds with KCC2 mod; HEK293-KCC2 + bumetanide/ouabain, thallium flux FluoZin2; stronger effect = higher value; normalized thallium flux at 10 µM; 3,700 compounds, 49% hits; AID 1714;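 active means thallium entry rate above the same plate's blocked-transporter control wells by more than 3 SD; inconclusive means the two repeat wells disagree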;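 further: raw slope of fluorescence over initial fluorescence between 10 and 20 s after thallium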
KCC2 secondary2: confirmation of human KCC2 transport modulators. HEK293-KCC2, thallium flux FluoZin2 fluorescence; actives lie on both sides; F/F0 rise rate, 10–20 s post-thallium. shares compounds with KCC2 mod. 3,700 compounds, 23% hits. normalized thallium flux at 10 µM;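 active means thallium flux slope more than 3 SD above or below the plate's solvent-only control mean, mostly below; inconclusive means the two repeat wells disagreed; inactive means no significant shift from solvent-only controls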
HEK counter1: counter-screen for KCC2 modulators: effect in parental HEK293 cells | shares compounds with KCC2 mod | thallium flux FluoZin2, ouabain; baseline-ratio fluorescence slope, 10–20 s after thallium | thallium flux rate (normalised fluorescence) at 10 µM | 3,700 compounds, 46% hits | AID 1716;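 active means thallium flux rate significantly above the same plate's solvent-only control wells, beyond their mean plus 3 SD; inconclusive means the two replicate wells gave conflicting results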
KCC2 ouabain: KCC2 (human) modulation, ouabain retest. shares compounds with KCC2 mod. HEK293-KCC2, thallium flux FluoZin2 fluorescence; bidirectional: low = inhibitor, high = activator. raw Tl+ flux slope (below DMSO = inhibition, above = activation) at 10 µM. 3,700 compounds, 48% hits. AID 1717;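 active means thallium flux slope beyond 3 SD from same-plate DMSO control mean in most replicates, usually higher, sometimes lower; inconclusive means repeat tests gave conflicting results; inactive means no significant difference from controls in most replicates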;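 further: slope of initial-normalized fluorescence between seconds 10 and 20 after thallium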
HEK293 Tl flux2: parental HEK flux effect, counter-screen 2. shares compounds with KCC2 mod. AID 1718. HEK293 parental, thallium flux FluoZin-2 fluorescence slope. thallium flux slope at 10 µM. 3,700 compounds, 33% hits;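 active means thallium flux slope above the same plate's solvent-control mean plus 3 SD in both duplicate wells; inconclusive means duplicate wells that disagreed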;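 further: run without ouabain in cells lacking the KCC2 cotransporter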
Numbers stand for hits; - = inactive; ? = inconclusive; . = no result given.

SMILES	MDM2 E3 inh	m-calpain inh	PKD1 inh	ROMK primary	KCC2 mod	Arbovirus anti	KCC2 sec1	KCC2 bumet counter	KCC2 secondary2	HEK counter1	KCC2 ouabain	HEK293 Tl flux2
Cc1cc(Br)ccc1-n1[nH]c(C)c(C=Nc2cccc3nsnc23)c1=O	-	-	-	-	16.4	-	-	0.0433	-	0.0166	0.0398	?
C/C(=N/NC(=O)c1ccoc1C)C12CC3CC(CC(C3)C1)C2	-	-	-	-	-	-	.	.	.	.	.	.
Oc1ccc(Cl)cc1C1=NNC(c2cccs2)C1 (stereo unspecified)	-	-	.	.	68	.	-	0.098	?	0.061	0.077	0.023
COc1ccc(NC(=O)c2ccc(COc3ccc(C)cc3)o2)cc1	-	-	-	-	-	-	.	.	.	.	.	.
Cc1ccc(NC(=S)N/C(=N/S(=O)(=O)c2ccccc2)c2ccccc2)cc1	-	-	-	-	.	-	0.0201	0.0299	0.0377	0.024	0.031	0.0256
Cc1ccnc(NC(=S)NC(=O)c2ccco2)c1	-	-	-	.	7.5	-	0.015	0.057	-	0.02	0.046	0.013
Cc1nc(NC(=S)Nc2ccccc2)sc1C	-	-	-	-	16	-	-	0.063	0.05	0.032	0.05	0.035
COc1ccc(CNC(=S)Nc2ccccc2-c2ccccc2)cc1	-	-	-	-	-	-	.	.	.	.	.	.
Clc1ccccc1OCc1nnc(-c2ccccc2Br)o1	-	-	-	.	-	-	.	.	.	.	.	.
O=C(NNC(=O)c1csc(-c2cnccc2C(F)(F)F)n1)c1ccc(C(F)(F)F)cc1	-	-	.	-	5.9	.	?	0.041	-	0.013	?	?
Cc1nn(-c2ccccc2)nc1C(=O)c1c(C)[nH]n(-c2ccccc2)c1=O	-	-	.	-	11	.	0.015	0.029	-	?	0.034	?
CCc1ccc(C(=O)NC(=S)Nc2ccc3c(c2)OCCO3)cc1	-	-	-	.	-	-	.	.	.	.	.	.
COC(=O)c1ccc(NC(=S)NC2c3ccccc3CC2O)cc1 (stereo unspecified)	-	-	-	-	-	-	.	.	.	.	.	.
CC(C)(C)n1nc2c(c1NC(=O)Cc1ccccc1)CS(=O)(=O)C2	-	-	-	-	-	-	.	.	.	.	.	.
COc1ccc(C2CC(=O)c3cnc(NC(=O)c4ccccc4)nc3C2)c(OC)c1 (stereo unspecified)	-	-	-	.	.	-	.	.	.	.	.	.
CCC(CC)NC(=O)COC(=O)c1ccc(NS(=O)(=O)c2ccc3c(c2)OCCO3)cc1	-	-	-	-	2.71	-	-	-	-	-	-	0.0104
CC(=O)c1c(N2CCOCC2)[nH]c(-c2ccccc2)nc1=S	-	-	-	-	13	-	0.017	0.032	?	0.019	0.041	?
Cc1ccc(-n2cccc2/C=C2\C(=N)N3N=C(C(C)C)SC3=NC2=O)cc1	-	-	-	-	7.1	32	-	0.037	?	0.03	0.031	0.017
O=C(CNC(=O)/C(=C/c1ccccc1)NC(=O)c1ccc(Br)cc1)OCc1ccccc1	-	-	-	.	-6.9	-	-	-	0.022	-	0.011	-
Cc1cc(Cl)c(S(=O)(=O)Nc2cccc(O)c2)cc1OCC(N)=O	-	-	-	-	-	-	.	.	.	.	.	.
CN(C)S(=O)(=O)c1ccc(NC(=S)NC(=O)c2cccs2)cc1	-	-	-	-	3.98	-	-	0.016	-	0.00839	?	-
O=C1CCCc2c1[nH]c1ccc(CN3CCCCC3)cc21	-	-	-	.	-5.07	-	-	-	-	-	-	-
Cc1ccc(S(=O)(=O)/N=C(/NC(=S)Nc2ccccc2)c2ccccc2)cc1	-	-	-	-	-	-	.	.	.	.	.	.
O=C(Nc1ccccc1-c1ccccc1)NC1CC2CCCC(C1)N2Cc1ccc(F)cc1 (stereo unspecified)	-	-	-	-	-	-	.	.	.	.	.	.
CNC(=S)N/N=C/c1c(C(=O)OC)cnn1-c1ccc(F)cc1F	-	-	.	-	-	.	.	.	.	.	.	.
SMILES	MDM2 E3 inh	m-calpain inh	PKD1 inh	ROMK primary	KCC2 mod	Arbovirus anti	KCC2 sec1	KCC2 bumet counter	KCC2 secondary2	HEK counter1	KCC2 ouabain	HEK293 Tl flux2
CCOc1ccccc1C(=O)NC1CC2CCCC(C1)N2Cc1nnnn1Cc1ccco1 (stereo unspecified)	-	-	-	-	-4.02	-	-	-	-	-	?	-
O=C(Nc1ccc(F)cc1)/C(Cl)=C/c1ccccc1	-	-	-	-	-	-	.	.	.	.	.	.
CC1=NN(c2nc(-c3ccccc3)cs2)C(=O)C1N=Nc1ccccc1 (stereo unspecified)	-	-	-	-	6.6	-	-	0.051	-	0.015	?	-
Fc1ccccc1-n1cc(-c2ccccc2)[nH]c1=S	-	-	-	-	70	-	0.019	0.12	?	0.046	0.08	0.02
CCc1ccc(OCCNC(=O)c2cc(SC)ccc2Cl)cc1	-	-	-	-	-6.3	-	-	-	0.025	-	?	-
CCNc1nc(NCC)nc(Oc2ccc(OCc3ccccc3)nn2)n1	-	-	-	-	-	-	.	.	.	.	.	.
O=C(Nn1c(O)c(C=C2N=c3ccccc3=N2)sc1=S)c1ccccc1	-	-	-	.	-3.5	-	-	-	0.022	-	0.013	-
NC(=O)COc1ccccc1/C=C1/SC(=O)N(CC(=O)N2CCc3ccccc3C2)C1=O	-	-	-	-	-3.4	-	-	-	0.023	-	0.016	-
COC(=O)C(NS(C)(=O)=O)(c1c(C)[nH]c2ccccc12)C(F)(F)F (stereo unspecified)	-	-	-	-	-4.4	-	-	?	-	-	-	-
O=C(NC(=S)Nc1cc(C(F)(F)F)ccc1N1CCOCC1)c1ccco1	-	-	.	.	89	.	0.022	0.11	-	?	0.076	0.026
Cc1cc(C(=O)CCC(=O)N2CCN(S(=O)(=O)c3cccs3)CC2)c(C)s1	-	-	-	.	-4.98	-	-	-	?	?	-	-
CCC(=O)Nc1nnc(SCC(=O)Nc2ccc(F)cc2)s1	-	-	-	.	-	-	.	.	.	.	.	.
CCOC(=O)n1c(O)c(N=NC(N)=S)c2cc(C)ccc21	-	-	.	.	17.8	.	-	0.0384	?	0.0143	0.0311	0.0163
CCOc1cc(N2CCOCC2)c(OCC)cc1NC(=O)Cc1ccc(OC)c(OC)c1	-	-	-	.	-4.7	-	-	-	-	-	-	-
